Test results taken from ChEMBL document CHEMBL1124084, “Studies on scavengers of active oxygen species. 1. Synthesis and biological activity of 2-O-alkylascorbic acids” (J Med Chem, 1988).
The source made the active and inactive calls. The calls are words filed in the database; no cut-off is given here.

Assays:
[1] = organism: Rattus norvegicus; assay: Antilipid peroxidation was measured at 10e-5 M concentration.; format: functional
Method in brief: (§1)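 Rat brain lipid peroxidation: brains from male SD rats (12 weeks old), exsanguinated under pentobarbital anaesthesia, homogenized to 5% in phosphate buffer pH 7.4. Homogenate incubated with test drug at 37 °C for 1 h. Lipid peroxide quantified by the thiobarbituric acid method.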

[2] = system: Rattus norvegicus; assay: Effect of AOS scavenger on premeture ventricular complexes PVCs, arrhythmias induced by ischemia-reperfusion in anesthetized rat, duration at 10 mg/kg; format: functional, Cardiac ventricle
[3] = system: Rattus norvegicus; assay: Effect of AOS scavenger on ventricular tachycardia (VT),arrhythmias induced by ischemia-reperfusion in anesthetized rat, duration at 10 mg/kg; format: functional, Cardiac ventricle
[4] = system: Rattus norvegicus; assay: Effect of AOS scavenger on ventricular tachycardia (VT), arrhythmias induced by ischemia-reperfusion in anesthetized rat, frequency, times at 10 mg/kg; format: functional, Cardiac ventricle
[5] = system: Rattus norvegicus; assay: Effect of AOS scavenger on ventricular fibrillation (VF), arrhythmias induced by ischemia-reperfusion in anesthetized rat, frequency, times at 10 mg/kg; format: functional, Cardiac ventricle
[6] = system: Rattus norvegicus; assay: Effect of AOS scavenger on ventricular fibrillation (VF),arrhythmias induced by ischemia-reperfusion in anesthetized rat, incidence at 10 mg/kg; 3/6; format: functional, Cardiac ventricle
[7] = system: Rattus norvegicus; assay: Effect of AOS scavenger on ventricular fibrillation (VF),arrhythmias induced by ischemia-reperfusion in anesthetized rat, duration at 10 mg/kg; format: functional, Cardiac ventricle
[8] = Reducing activity determined by the use of stable radical alpha,alpha-di-phenyl-beta-picrylhydrazyl (DPPH); set-up: concentration or dose not given beside the values
[9] = system: Rattus norvegicus; assay: Effect of AOS scavenger on ventricular tachycardia (VT),arrhythmias induced by ischemia-reperfusion in anesthetized rat, incidence at 10 mg/kg
[10] = organism: Rattus norvegicus; assay: Antilipid peroxidation was determined; format: functional; method in brief: as §1
[11] = system: Rattus norvegicus; assay: Effect of AOS scavenger on ventricular tachycardia (VT),arrhythmias induced by ischemia-reperfusion in anesthetized rat, frequency, times at 10 mg/kg; format: functional, Cardiac ventricle
[12] = organism: Rattus norvegicus; assay: Inhibition of lipid peroxidation was determined with rat brain tissue homogenates; format: functional
Method in brief: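 Brains excised from male SD rats (12 weeks), exsanguinated under pentobarbital anesthesia; 5% homogenate in phosphate buffer pH 7.4 incubated with test drug 1 h at 37 °C; lipid peroxide quantified by thiobarbituric acid method.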

[13] = system: Rattus norvegicus; assay: Effect of AOS scavenger on ventricular fibrillation (VF),arrhythmias induced by ischemia-reperfusion in anesthetized rat, incidence at 10 mg/kg; 4/7; format: functional, Cardiac ventricle
[14] = system: Rattus norvegicus; assay: Effect of AOS scavenger on ventricular tachycardia (VT),arrhythmias induced by ischemia-reperfusion in anesthetized rat, incidence at 10 mg/kg; 6/7; format: functional, Cardiac ventricle
[15] = system: Rattus norvegicus; assay: Effect of AOS scavenger on ventricular fibrillation (VF),arrhythmias induced by ischemia-reperfusion in anesthetized rat, duration at 10 mg/kg
[16] = system: Rattus norvegicus; assay: Effect of AOS scavenger on ventricular fibrillation (VF),arrhythmias induced by ischemia-reperfusion in anesthetized rat, frequency at 10 mg/kg
[17] = system: Rattus norvegicus; assay: Effect of AOS scavenger on premeture ventricular complexes PVCs, arrhythmias induced by ischemia-reperfusion in anesthetized rat, duration at 3 mg/kg; format: functional, Cardiac ventricle
[18] = system: Rattus norvegicus; assay: Effect of AOS scavenger on ventricular fibrillation (VF), arrhythmias induced by ischemia-reperfusion in anesthetized rat, duration at 3 mg/kg; format: functional, Cardiac ventricle
[19] = system: Rattus norvegicus; assay: Effect of AOS scavenger on ventricular tachycardia (VT), arrhythmias induced by ischemia-reperfusion in anesthetized rat, duration at 3 mg/kg; format: functional, Cardiac ventricle
[20] = system: Rattus norvegicus; assay: Effect of AOS scavenger on ventricular fibrillation (VF), arrhythmias induced by ischemia-reperfusion in anesthetized rat, frequency, times at 3 mg/kg; format: functional, Cardiac ventricle
[21] = system: Rattus norvegicus; assay: Effect of AOS scavenger on ventricular tachycardia (VT), arrhythmias induced by ischemia-reperfusion in anesthetized rat, frequency, times at 3 mg/kg; format: functional, Cardiac ventricle
[22] = system: Rattus norvegicus; assay: Effect of AOS scavenger on ventricular fibrillation (VF), arrhythmias induced by ischemia-reperfusion in anesthetized rat, incidence at 3 mg/kg; 8/10; format: functional, Cardiac ventricle
[23] = system: Rattus norvegicus; assay: Effect of AOS scavenger on ventricular tachycardia (VT), arrhythmias induced by ischemia-reperfusion in anesthetized rat, incidence at 3 mg/kg; 8/10; format: functional, Cardiac ventricle
[24] = system: Rattus norvegicus; assay: Effect of AOS scavenger on arrhythmias induced by ischemia-reperfusion in anesthetized rat measured as ventricular tachycardia (VT), duration at 3 mg/kg; format: functional, Cardiac ventricle
[25] = system: Rattus norvegicus; assay: Effect of AOS scavenger on arrhythmias induced by ischemia-reperfusion in anesthetized rat measured as ventricular tachycardia (VT), frequency, times at 3 mg/kg; format: functional, Cardiac ventricle
[26] = system: Rattus norvegicus; assay: Effect of AOS scavenger on ventricular fibrillation (VF), arrhythmias induced by ischemia-reperfusion in anesthetized rat, incidence at 3 mg/kg; format: functional, Cardiac ventricle
[27] = system: Rattus norvegicus; assay: Effect of AOS scavenger on arrhythmias induced by ischemia-reperfusion in anesthetized rat measured as ventricular tachycardia (VT), incidence at 3 mg/kg; 6/6; format: functional, Cardiac ventricle
[28] = system: Rattus norvegicus; assay: Effect of AOS scavenger on ventricular fibrillation (VF), arrhythmias induced by ischemia-reperfusion in anesthetized rat, incidence at 3 mg/kg; 6/6; format: functional, Cardiac ventricle
[29] = organism: Rattus norvegicus; assay: Reducing activity determined by the use of stable radical alpha,alpha-di-phenyl-beta-picrylhydrazyl (DPPH); format: functional, organism-based
Method in brief: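 Compound mixed with equimolar α,α-diphenyl-β-picrylhydrazyl; absorbance at 517 nm read after 20 min; reducing activity taken as absorbance difference from control.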

[30] = organism: Rattus norvegicus; assay: Antilipid peroxidation was determined; No effect; format: functional; method in brief: as §1
[31] = system: Rattus norvegicus; assay: Effect of AOS scavenger on ventricular tachycardia (VT),arrhythmias induced by ischemia-reperfusion in anesthetized rat duration at 10 mg/kg; format: functional, Cardiac ventricle
[32] = system: Rattus norvegicus; assay: Effect of AOS scavenger on ventricular fibrillation (VF),arrhythmias induced by ischemia-reperfusion in anesthetized rat; incidence at 10 mg/kg 7/8; format: functional, Cardiac ventricle
[33] = system: Rattus norvegicus; assay: Effect of AOS scavenger on ventricular tachycardia (VT),arrhythmias induced by ischemia-reperfusion in anesthetized rat, incidence at 10 mg/kg; 8/8; format: functional, Cardiac ventricle

CCCCCCCCCCCCCCCCCCOC1=C(O)C(=O)OC1C(O)CO (stereo unspecified)
Antilipid peroxidation [1]: 34.5% | PVCs [2]: 3.9 | Duration [3]: <4 s | Frequency [4]: 2.3 | Frequency [5]: <0.8 | Incidence [6]: 3 N | Duration [7]: <1.9 s | Reducing activity [8]: 94.5% | Incidence [9]: 4 N

CCCCCCCCCCCCCCCOC1=C(O)OC(C(O)CO)C1=O (stereo unspecified)
Antilipid peroxidation [10]: 67.4% | Activity [2]: <4.3 min | Duration [3]: 11.9 s | Frequency [11]: 5 | IC50 [12]: 5.6 µM | Incidence [13]: 4 N | Incidence [14]: 6 N | Reducing activity [8]: 95.4% | Duration [15]: <3 s | Frequency [16]: <0.9

Cc1c(C)c2c(c(C)c1O)CC[C@@](C)(CCC[C@H](C)CCC[C@H](C)CCCC(C)C)O2 [ALPHA-TOCOPHEROL]
Antilipid peroxidation [10]: 52% | Activity [17]: 23.3 min | Duration [18]: 111.1 s | Duration [19]: 7.4 s | Frequency [20]: 2.1 | Frequency [21]: 3.1 | Incidence [22]: 8 N | Incidence [23]: 8 N | Reducing activity [8]: 72%

O=C1O[C@H]([C@@H](O)CO)C(O)=C1O [ASCORBIC ACID]
Antilipid peroxidation [10]: -71% | Activity [17]: 7.4 min | Duration [24]: 8.2 s | Frequency [25]: 3.7 | Duration [26]: 41.4 s | Frequency [26]: 4 | Incidence [27]: 6 N | Incidence [28]: 6 N | Reducing activity [29]: 93.4%

O=C1C(OCc2ccccc2)=C(O)OC1C(O)CO (stereo unspecified)
Antilipid peroxidation [30]: inactive | PVCs [2]: 26.9 PVCs/min | Duration [31]: <4.9 s | Frequency [4]: 3.9 | Frequency [5]: 2.5 | Incidence [32]: 7 N | Incidence [33]: 8 N | Duration [7]: 79.9 s | Reducing activity [8]: 93%
